Shown is part of a subset that was picked to be rich in hits.
UPR CHOP act = activators of apoptotic arm of unfolded protein response (CHOP); CHO-CHOP luciferase reporter, UPR activation, luminescence; percent of tunicamycin response over DMSO baseline; activation, % at 10 µM; AID 449763; hit rate 0.34% among 330,000;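 active means at 10 µM dose, activation of 40% or more, normalized to positive control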;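 further: 100% = tunicamycin at 10 µg/mL and 0% = DMSO alone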
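Test system: CHO CHOP reporter cells. Input: 500 CHO-CHOP cells per well. Medium: F12 with 10% FBS. Technique: luciferase luminescence. Measure: percent activation relative to tunicamycin control. Dosing: 10 µM compound, 0.5% DMSO. Timing: 16-18 h cell attachment, then 6 h compound exposure, 37 °C.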
T cruzi repl = blocks replication of Trypanosoma cruzi | hit rate 1.4% among 300,000 | inhibition, % (no concentration beside the values) | T. cruzi beta-gal in NIH3T3, luminescence, 90 h | AID 1885;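 active means mean inhibition across valid replicates above about 55%, limit read from the data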;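 further: signal also drops with host cell toxicity which is not excluded here; 0% = plate median of DMSO wells and 100% = zero luminescence signal; higher percent means less beta-gal luminescence so fewer parasites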
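assay system = mouse NIH/3T3 fibroblasts infected with β-gal-expressing T. cruzi Tulahuen C4 | input = 5,000 NIH/3T3 host cells per well | buffer or medium = DMEM plus 2% FBS | timing = 3 h host attachment, then at least 90 h co-culture | measured by = GalScreen luminescence, 60 min | evaluation = luminescence reflecting intracellular parasite burden, expressed as percent inhibition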
XBP1 UPR activ = adaptive UPR (XBP1) activation. hit rate 0.33% among 330,000. activation, % at 20 µM. CHO-XBP1 luciferase reporter, IRE1-XBP1 UPR activation, luminescence; percent of tunicamycin response, DMSO as zero;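 active means versus positive control, 20 µM dose yields 30% or more activation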;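 further: 100% = tunicamycin at 10 µg/mL and 0% = DMSO only wells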
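assay system = CHO-XBP1 luciferase reporter cells | amount = 1000 cells/well | buffer or medium = F12 plus 10% FBS | compound dosing = single point, 20 µM final compound, 1% DMSO | incubation = 16-18 h cell attachment at 37 °C, then 6 h compound exposure | detection = Steady-Glo luminescence read | controls = tunicamycin 10 µg/mL and vehicle-only wells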
Lmaj promast = Leishmania major promastigote growth inhibition; inhibition, % at 10 µM; AID 1063; Leishmania major promastigotes, resazurin fluorescence viability; hit rate 9% among 200,000; in the data active means inhibition above about 50%;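 further: promastigotes grown with compound for 44 hours at 28 °C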
CHOP inh = blocks CHOP induction under ER stress; inhibition, % at 10 µM; AID 2732; hit rate 3.8% among 220,000; CHO-K1 CHOP-promoter luciferase, tunicamycin-induced, 15-18 h;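 active means compounds that reduced the stress-induced luciferase reporter signal by more than about 70% of percent inhibition, limit read from the data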;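 further: 0% = tunicamycin plus vehicle and 100% = wells without tunicamycin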
Dynein transport = blocks dynein driven cargo transport along microtubules | 3617.4 mouse cells, GR-EGFP nuclear translocation imaging; test concentration mostly 20 µM; stimulated with dexamethasone, 1 µM; hits give low values | z-score, hits read low | hit rate 0.47% among 220,000;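 active means plate z-score of nuclear minus cytoplasmic receptor signal below a set negative limit, without overly bright fluorescence or cell loss, cut at about -3.5 in these data, passing the limit was not always enough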;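 further: z-score of nuclear minus cytoplasmic ring GR-EGFP intensity difference per well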
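Buffer or medium: tet-free medium with charcoal-stripped serum / Also added: dexamethasone agonist, 1.0 µM final, for 30 min / Timing: induction 48 h, compound 1 h, agonist 30 min / Measured by: high-content fluorescence imaging after fixation / Read-out: nuclear-to-cytoplasmic GR-EGFP distribution per well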
An asterisk follows results filed as active; . = no result given.

SMILES | UPR CHOP act | T cruzi repl | XBP1 UPR activ | Lmaj promast | CHOP inh | Dynein transport
COc1ccc(C(=O)N/N=C/c2ccc3cccc(OCc4ccccc4)c3n2)cc1 | 5 | 31 | 5 | 65* | -40 | 1.2
COc1cc(OC)cc(C(=O)N2CCN(S(=O)(=O)c3ccc(Cl)s3)CC2)c1 | 0 | . | -1 | . | . | .
CN(C)S(=O)(=O)N1CCCC(C(=O)c2ccc(C(F)(F)F)cc2)C1 (configuration not stated) | -1 | 8 | 0 | -1 | 3 | -0.93
CCCCn1c(N)c(N(CC)C(=O)C2COc3ccccc3O2)c(=O)[nH]c1=O (configuration not stated) | -3 | . | -6 | . | . | .
O=C(Nc1nc2ccccc2c(=O)s1)c1ccc(F)cc1Cl | 7 | -22 | -2 | . | . | .

Screening data (PubChem)
